Results pooled from the literature.
Lines come from different studies, so protocols differ.
Target: Cyclin-dependent kinase 9 (CDK9, Homo sapiens, UniProt P50750)

For `CN(c1nccc(-c2cnn3ncccc23)n1)C1CC1`, the remaining binding was 100% (binding; 1 µM).
For `O=C(NCCCN1CCOCC1)c1ccc(Nc2nccc(-c3cc4ccccc4s3)n2)cc1`, the remaining binding was 52% (binding, competition with immobilised ligand; 1 µM).
`Nc1ncc2c(n1)-c1c([nH]c3ccc(C#CC4CC4)cc13)CCCC2` gave a remaining binding of 91% (binding, competition with immobilised ligand; 1 µM).
The remaining binding of `c1cncc(-c2cccc(Nc3nccc(NC4CCCCC4)n3)c2)c1` is reported as 63% (binding, competition with immobilised ligand; 10 µM).
The remaining binding of `C[C@@H]1CN(c2ccc3ncc(-c4ccc5[nH]nc(C6CC6)c5c4)n3n2)C[C@H](C)O1` is reported as 79% (binding, competition with immobilised ligand; 50 nM).
`Cc1cnn2ncc(-c3ccnc(N(C)C)n3)c2c1` has a remaining binding of 91% (binding; 1 µM).
The remaining binding of `O=C(c1ccc(Nc2ncc(Cl)c(-c3cc4ccccc4s3)n2)cc1)N1CCC(N2CCCC2)CC1` is reported as 82% (binding, competition with immobilised ligand; 1 µM).
The remaining binding of `N#Cc1ccccc1CSc1nnc2c(n1)[nH]c1ccccc12` is reported as 84% (binding, competition with immobilised ligand; 10 µM).
`Nc1cnc(N2CCc3cc(S(=O)(=O)Nc4c(F)cc(Cl)cc4F)cc(N4CCCC4=O)c32)nc1` has a remaining binding of 100% (cell-free assay, competition with immobilised ligand; 1 µM).
`FC(F)(F)Oc1cccc(-c2cnc3ccc(-c4ccncc4)nn23)c1` has a remaining binding of 89% (cell-free assay, competition with immobilised ligand; 5 µM).
`Cc1c(C(=O)O)cc(-c2ccc(C3CCNCC3)cc2)c2ccc(-c3ccc(C(F)(F)F)cc3)cc12` has a remaining binding of 100% (binding, competition with immobilised ligand; 1 µM).
With `COc1cnc(Nc2cccc(S(N)(=O)=O)c2)nc1N1CCN(c2ccccc2)C(=O)C1` the remaining binding was 100% (binding, competition with immobilised ligand; 1 µM).
For `CS(=O)(=O)N1CCCC(NC(=O)[C@H](CCC2CCCCC2)NC(=O)c2ccc(CNc3ncnc4c3nnn4-c3ccccc3)cc2)C1` (stereo partly shown), the remaining binding was 87% (cell-free assay, competition with immobilised ligand; 0.1 µM).
With `CCN1CCN(Cc2ccc(C(=O)Nc3ccc(C)c(Oc4ccc5c(c4)CC(=O)N5)c3)cc2C(F)(F)F)CC1` the remaining binding was 100% (binding, competition with immobilised ligand; 1 µM).
`O=C(O)[C@H]1[C@H](Cn2nnc3ccccc3c2=O)CC[C@@H]1C(=O)c1ccc(OCCC2CCOCC2)cc1` gave a remaining binding of 72% (cell-free assay, competition with immobilised ligand; 1 µM).
`CC1CCCN1c1nccc(-c2cnn3ncccc23)n1` (stereo not shown) gave a remaining binding of 100% (binding; 1 µM).
